# Screens (PubChem BioAssay)
# TAAR1 antagonist = human TAAR1 antagonism; Q96RJ0; AID 624466; CHO RD-HGA16 TAAR1, Fluo-8 calcium fluorescence, antagonist; 1.5% of 360,000 active; inhibition, % at 3 µM;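 active = inhibition above a per-plate cutoff, the mean inhibition of test compounds on that plate plus 3 SD, cut at about 49% in these data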;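 note: 0% = DMSO plus EC80 beta-PEA response and 100% = DMSO alone without agonist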
#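 Test system: hTAAR1-expressing CHO RD-HGA16 cells, Gα16-coupled; Probe or stimulus: EC80 β-phenethylamine stimulus; Compound dosing: single nominal final test compound concentration of 3 µM; Timing: 140 s kinetic read after compound, 140 s after agonist; Signal: Fluo-8 calcium-sensitive fluorescence; Measure: % inhibition of agonist calcium response; Controls: DMSO and EC80 PEA controls.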
# OX1R antag-1 = antagonists of human orexin 1 receptor (OX1R) | O43613 | OX1R-expressing cells, FRET antagonist read-out | inhibition, % at 6.6 µM | 1.8% of 330,000 active | AID 485270; in the data active = inhibition mostly above about 38%, no sharp cut-off; inactive = mostly below about 40%;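 note: 0% = agonist challenge alone and 100% = reference antagonist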
# OX1R antag-2 = human HCRTR1 antagonism | inhibition, % at 5 µM | 0.43% of 330,000 active | O43613 | CHO/OX1R cells, Fluo-8 calcium fluorescence, orexin A;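 active = inhibition above its plate's threshold, mean inhibition of all tested compounds on the plate plus 3 SD, cut at about 37% in these data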;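 note: 0% = orexin A challenge wells and 100% = SB-334867-A antagonist wells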
# CHO parental Ca = signal in parental CHO cells, OX1R antagonist counter-screen; inhibition, % at 5.6 µM; 0.63% of 330,000 active; parental CHO-K1, ATP-induced calcium, Fluo-8 fluorescence;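 active = inhibition above that plate's mean sample inhibition plus 3 SD, cut at about 26% in these data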;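 note: 0% = ATP-challenged DMSO wells and 100% = DMSO wells without ATP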
#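 Material: Parental CHO cells | Reagent: ATP | Compound dosing: Single nominal dose of 5.6 µM per compound | Detection: Intracellular calcium via Fluo-8 no-wash fluorescent dye | Read-out: % inhibition of ATP-induced calcium mobilization | Benchmarks: Low control ATP plus DMSO, high control DMSO only | Replicates: Singlicate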
# NTR1 agonist = activates human neurotensin receptor 1; AID 493036; activation, % at 20 µM; 0.17% of 330,000 active; NTR1-U2OS beta-arrestin-GFP spot imaging, agonist mode; P30989;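 active = activation at or above 40% of the spot to cytoplasm intensity ratio, with at least 20 cells analyzed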;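 note: 0% = DMSO without peptide and 100% = 100 nM NTR1 peptide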
# Target sequence (P30989 whole entry, looked up): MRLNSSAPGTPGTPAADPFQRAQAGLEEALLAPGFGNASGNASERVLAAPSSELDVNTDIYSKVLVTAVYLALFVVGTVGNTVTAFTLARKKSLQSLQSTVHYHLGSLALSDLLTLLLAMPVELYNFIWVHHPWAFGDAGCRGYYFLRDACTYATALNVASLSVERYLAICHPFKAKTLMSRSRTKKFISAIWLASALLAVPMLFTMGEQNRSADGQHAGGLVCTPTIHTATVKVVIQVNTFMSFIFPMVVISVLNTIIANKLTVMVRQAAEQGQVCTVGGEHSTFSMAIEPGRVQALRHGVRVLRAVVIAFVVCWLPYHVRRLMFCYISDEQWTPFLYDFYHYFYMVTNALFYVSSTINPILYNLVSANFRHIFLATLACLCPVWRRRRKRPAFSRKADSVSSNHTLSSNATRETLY
# TAAR1 agonist = agonists of human TAAR1; Q96RJ0; CHO RD-HGA16 TAAR1, Fluo-8 calcium fluorescence; vehicle wells 0%, saturating PEA agonist 100%; activation, % at 3 µM; 0.99% of 360,000 active;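 active = activation above the mean activation of all test compounds in the run plus 3 SD, cut at about 38% in these data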
#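 System: CHO-derived RD-HGA16 cells with stable Gα16 and human TAAR1 / Times: 17-24 h plating, Fluo-8 75 min 37 °C, 30 min RT / Technique: calcium-sensitive Fluo-8 signal, excitation 470-495, emission 515-575 nm / Measure: % activation relative to PEA EC100 response / Benchmarks: DMSO and PEA EC100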
# An asterisk follows results filed as active; nt = no result shown. Most compounds without a hit are left out; they make up all but 4% or so of the library.
SMILES,TAAR1 antagonist,OX1R antag-1,OX1R antag-2,CHO parental Ca,NTR1 agonist,TAAR1 agonist
COc1ccc(-n2nnnc2C(c2cccc3ccccc23)N2CCC3(CC2)C(=O)NCN3c2ccccc2)cc1 (stereo not drawn),-10,nt,nt,nt,nt,3
CN1CCc2cc3c(c4c2C1Cc1ccccc1-4)OCO3 (stereo not drawn),-23,74*,-26,-20,0,0
O=[N+]([O-])c1ccc(N2CCOCC2)c2cccnc12,-10,71*,16,-2,2,2
Nc1c(Br)cc([N+](=O)[O-])cc1[N+](=O)[O-],18,36*,-19,-7,2,-1
CC(C)Sc1nnc([C@@H](N)Cc2c[nH]c3ccccc23)o1,13,40*,6,-9,-3,1
CC12CCC(=O)C=C1CC(O)C1C2CCC2(C)C1CCC2(C)O (stereo not drawn),12,nt,nt,nt,nt,2
Cc1c(N=Nc2c(O)n(C)c(=O)n(C)c2=O)c(=O)n(-c2ccccc2)n1C,-6,64*,-14,-4,4,0
Cc1ccc(N2C(=O)NC(=O)/C(=C/C=C/c3ccco3)C2=O)cc1,51*,15,2,-10,17,37
O=CC(Br)P(=O)(N1CCOCC1)N1CCOCC1 (stereo not drawn),-4,2,6,-8,-1,0
CN1CCC(=O)N(CCN=[N+]=[N-])CC1,12,19,-10,2,-1,9
O=[N+]([O-])c1ccc(N2CCCCCC2)c2nonc12,66*,103*,102*,93*,-2,162*
OC1CN2CCC(O)C2C(O)C1O (stereo not drawn),-9,nt,nt,nt,nt,1
Cn1ncnc2c(=O)n(C)c(=O)nc1-2,nt,103*,8,-17,1,nt
CCOc1ccc(-c2c(C)n(-c3ccc(OCC)cc3)c3[n+]2CCCCC3)cc1,-21,26,-2,40*,2,5
O=C(Nc1cccc(Cl)c1)OC1CN2CCC1CC2 (stereo not drawn),24,57,21,46*,1,7
Cc1ccc(OCCSC2=NN2c2cc(C)nc(N)n2)cc1,-13,13,-24,-12,-1,4
O=c1[nH]c(=S)[nH]c(O)c1N=Nc1ccc2c(c1)OCO2,2,75*,-6,6,0,2
COc1ccc(C(=O)OC2CC[C@@]3(C)C4CCC5[C@]6(O)CC(O)[C@@]7(O)C(CN8CC(C)CCC8[C@@]7(C)O)[C@]6(O)C[C@@]53O[C@]24O)cc1OC (stereo partly drawn),-17,24,-22,-19,0,7
COc1cccc(C(c2nnnn2Cc2ccccc2)N2CCC(n3c(=O)[nH]c4ccccc43)CC2)c1OC (stereo not drawn),43,nt,nt,nt,nt,12
Nc1ncc([N+](=O)[O-])s1,-18,36*,0,-7,1,2
COc1ccc(-n2nnnc2C(c2ccnc3ccccc23)N2CCC(n3c(=O)[nH]c4ccccc43)CC2)cc1 (stereo not drawn),18,nt,nt,nt,nt,17
COC1C(OC(=O)c2ccc(C)[nH]2)C(O)C(Oc2ccc3c(O)c(NC(=O)c4ccc(O)c(CC=C(C)C)c4)c(=O)oc3c2Cl)OC1(C)C (stereo not drawn),12,11,36,32*,7,-2
CCCC1(CCC)C(=O)NC(=Nc2ccc(C)cc2)NC1=O,2,17,-25,-9,-1,4
Cc1nc2ccccc2c(=O)n1-c1ccncc1,-30,8,6,18,1,2
O=c1[nH]cnc2nc(-c3ccc(N(CCCl)CCCl)cc3)[nH]c12,8,nt,nt,nt,nt,-1
O=[N+]([O-])c1ccc(N2CCCNCC2)c2ncccc12,8,40*,-6,-3,8,3
CCC(c1nnnn1-c1ccc2c(c1)OCCO2)N1CCC(n2c(=O)[nH]c3ccccc32)CC1 (stereo not drawn),66*,nt,nt,nt,nt,18
COc1ccc(-n2c(O)c(C=NCCN3CCN(C(C)=O)CC3)c(=O)[nH]c2=S)cc1,-2,-4,-2,0,-2,0
c1ccc(CCN2CCC3CCNC3C2)cc1 (stereo not drawn),-8,nt,nt,nt,nt,3
Cc1ccccc1N1C(=O)NC(=O)/C(=C\c2cc(Br)c(N3CCOCC3)o2)C1=O,18,30,3,0,-2,34
